# From PubChem BioAssay AID2646 (Broad Institute, 2010)
# Active and inactive are the calls of the source.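 How the source made its calls: active means mean cAMP rise at 10 µM above half of the positive control's rise; inactive means the rest.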
# Test system: human washed platelets, cAMP competitive ELISA, 5 min
# Assay: platelet cAMP elevation by single compound, confirmation, counter-screen for platelet activation inhibitor project, cell-based, competitive ELISA, PGE1 reference (AID 2646)
# Conditions: at 10 µM; hits give high values
# Summary of the method: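 Test system: washed human donor platelets; benchmarks: PGE1 1 µM high, DMSO 0.3% neutral; signal: competitive cAMP ELISA of platelet lysates, optical density; doses: 10 µM compound, single concentration; medium: lysis in 0.1 M HCl with 0.5% Triton X-100; timing: 5 min platelet exposure to compound or control; replication: duplicate samples per compound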
smiles,measurement,value
CCCC(=O)Nc1cccc(NC(=O)c2ccccc2Br)c1,"cAMP elevation, % of PGE1",43.9% (inactive)
